Laboratory results reported in ChEMBL document CHEMBL4334468, “Exploring Mitochondria-Mediated Intrinsic Apoptosis by New Phytochemical Entities: An Explicit Observation of Cytochrome c Dynamics on Lung and Melanoma Cancer Cells” (J Med Chem, 2019).

Experiments:
A-375 [1] = experiment: Cytotoxicity in human A375 cells assessed as reduction in cell viability incubated for 24 hrs by MTT assay; assay type: functional, cell-based
Summary of the method: (§1)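 MTT viability assay on A375 melanoma, A549 lung adenocarcinoma and WI-38 normal lung fibroblast cells after 24 and 48 h treatment. IC50 values are in µM, expressed as mean ± SD.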

A-375 [2] = experiment: Cytotoxicity in human A375 cells assessed as reduction in cell viability incubated for 48 hrs by MTT assay; assay type: functional, cell-based; summary of the method: as §1
A549 [3] = experiment: Cytotoxicity in human A549 cells assessed as reduction in cell viability incubated for 24 hrs by MTT assay; assay type: functional, cell-based; summary of the method: as §1
A549 [4] = experiment: Cytotoxicity in human A549 cells assessed as reduction in cell viability incubated for 48 hrs by MTT assay; assay type: functional, cell-based; summary of the method: as §1
WI-38 [5] = experiment: Cytotoxicity in human WI38 cells assessed as reduction in cell viability incubated for 24 hrs by MTT assay; assay type: cell-based; summary of the method: as §1
WI-38 [6] = experiment: Cytotoxicity in human WI38 cells assessed as reduction in cell viability incubated for 48 hrs by MTT assay; assay type: cell-based; summary of the method: as §1
[7] = Homo sapiens, A549, 48 h, read-out: IC50
[8] = Homo sapiens, A-375, 24 h, read-out: IC50
[9] = Homo sapiens, A-375, 48 h, read-out: IC50
[10] = Homo sapiens, A549, 24 h, read-out: IC50

| Structure (SMILES) | IC50 (A-375 [1]; a-375) | IC50 (A-375 [2]; a-375) | IC50 (A549 [3]; a549) | IC50 (A549 [4]; [7]) [µM] | IC50 (WI-38 [5]; wi-38) | IC50 (WI-38 [6]; wi-38) | IC50 (A-375 [1]; [8]) [µM] | IC50 (A-375 [2]; [9]) [µM] | IC50 (A549 [3]; [10]) [µM] | IC50 (WI-38 [5]; Homo sapiens, WI-38, 24 h, read-out: IC50) [µM] | IC50 (WI-38 [6]; Homo sapiens, WI-38, 48 h, read-out: IC50) [µM] | IC50 (A549 [4]; a549) |
| --- | --- | --- | --- | --- | --- | --- | --- | --- | --- | --- | --- | --- |
| COc1cc(C2Oc3cc(-c4cc(=O)c5c(O)cc(O)cc5o4)ccc3OC2c2cc(-c3ccc(C)cc3)on2)ccc1O (stereo unspecified) | Not Active | Not Active | Not Active | 77.4 | Non-Toxic | Non-Toxic |  |  |  |  |  |  |
| COc1cc(C2Oc3cc(-c4cc(=O)c5c(O)cc(O)cc5o4)ccc3OC2/C=C2/C(=O)ONC2CCl)ccc1O (stereo unspecified) |  |  |  | 0.07 |  |  | 0.04 | 0.035 | 0.095 | 5.5 | 4.9 |  |
| COc1cc(C2Oc3cc(-c4cc(=O)c5c(O)cc(O)cc5o4)ccc3OC2c2noc(C)c2CO)ccc1O (stereo unspecified) |  |  |  | 51 | Non-Toxic | Non-Toxic | 68.7 | 46.5 | 68 |  |  |  |
| COc1cc(C2Oc3cc(-c4cc(=O)c5c(O)cc(O)cc5o4)ccc3OC2/C=C2/C(=O)ONC2c2ccc(F)cc2)ccc1O (stereo unspecified) |  |  |  | 7.5 | Non-Toxic | Non-Toxic | 13.7 | 7.9 | 1.4 |  |  |  |
| COc1cc(C2Oc3cc(-c4cc(=O)c5c(O)cc(O)cc5o4)ccc3OC2/C=C2/C(=O)ONC2C)ccc1O (stereo unspecified) | Not Active | Not Active | Not Active |  | Non-Toxic | Non-Toxic |  |  |  |  |  | Not Active |
| COc1cc(C2Oc3cc(-c4cc(=O)c5c(O)cc(O)cc5o4)ccc3OC2/C=C2/C(=O)ONC2c2ccc(Cl)cc2)ccc1O (stereo unspecified) |  |  |  | 1.2 | Non-Toxic | Non-Toxic | 1.2 | 0.94 | 2 |  |  |  |
| COc1cc(C2Oc3cc(-c4cc(=O)c5c(O)cc(O)cc5o4)ccc3OC2C=O)ccc1O (stereo unspecified) |  |  |  | 87.8 | Non-Toxic | Non-Toxic | 63 | 43.8 | 96 |  |  |  |
| COc1cc(C2Oc3cc(-c4cc(=O)c5c(O)cc(O)cc5o4)ccc3OC2c2cc(C(=O)NS(=O)(=O)c3ccccc3)on2)ccc1O (stereo unspecified) |  |  |  | 6.3 | Non-Toxic | Non-Toxic | 7.2 | 3.5 | 51 |  |  |  |
| COc1cc(C2Oc3cc(-c4cc(=O)c5c(O)cc(O)cc5o4)ccc3OC2c2cc(CN)on2)ccc1O (stereo unspecified) |  |  |  | 2.2 | Non-Toxic | Non-Toxic | 7.5 | 4.6 | 5.2 |  |  |  |
| COc1cc(C2Oc3cc(-c4cc(=O)c5c(O)cc(O)cc5o4)ccc3OC2/C=C2/C(=O)ONC2c2ccccc2)ccc1O (stereo unspecified) |  |  |  | 10 | Non-Toxic | Non-Toxic | 18.5 | 15.6 | 13.5 |  |  |  |
| COc1cc(C2Oc3cc(-c4cc(=O)c5c(O)cc(O)cc5o4)ccc3OC2c2cc(Cc3ccccc3)on2)ccc1O (stereo unspecified) |  |  |  | 3.9 | Non-Toxic | Non-Toxic | 4.6 | 0.9 | 7 |  |  |  |
